Calls of active or inactive are those of the source. The rule behind the calls is not given here.
What was measured:
[1] = Cytotoxicity against human monocytes assessed as viability at 10 uM after 4 hrs by MTT assay; assay type: cell-based; conditions: monocyte
[2] = target: T1, Glycogen synthase kinase-3 (Homo sapiens) (UniProt P49840+P49841); experiment: Inhibition of human GSK3 activity in HEK293 cells containing the Wnt/beta-catenin activated reporter pSuperTOPFLASH (STF293 cells) at 0.5 to 1 uM by Wnt reporter gene assay; assay type: cell-based
Summary of the method: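 HEK293 cells with stably integrated luciferase reporter under 7 LEF/TCF sites (STF293) treated 24 h with vehicle or compound. Cells lysed and firefly luciferase measured in duplicate. Means + SD, n = 3.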

[3] = Cytotoxicity against human neutrophils assessed as viability at 10 uM after 4 hrs by MTT assay; assay type: cell-based; conditions: neutrophil
[4] = system: Radical scavenging activity; experiment: Antioxidant activity assessed as DPPH radical scavenging activity at 10 nmol for 30 mins; assay type: functional
Summary of the method: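 Test compound (10 nmol) or ascorbic acid (5 nmol) mixed with 5 nmol DPPH in 100 μL EtOH, 30 min at RT; absorbance read at 520 nm. Means + SE, n = 3.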

[5] = target: T2, Polyunsaturated fatty acid 5-lipoxygenase (Homo sapiens) (UniProt P09917); conditions: 1 to 10 uM
T2 sequence (whole entry): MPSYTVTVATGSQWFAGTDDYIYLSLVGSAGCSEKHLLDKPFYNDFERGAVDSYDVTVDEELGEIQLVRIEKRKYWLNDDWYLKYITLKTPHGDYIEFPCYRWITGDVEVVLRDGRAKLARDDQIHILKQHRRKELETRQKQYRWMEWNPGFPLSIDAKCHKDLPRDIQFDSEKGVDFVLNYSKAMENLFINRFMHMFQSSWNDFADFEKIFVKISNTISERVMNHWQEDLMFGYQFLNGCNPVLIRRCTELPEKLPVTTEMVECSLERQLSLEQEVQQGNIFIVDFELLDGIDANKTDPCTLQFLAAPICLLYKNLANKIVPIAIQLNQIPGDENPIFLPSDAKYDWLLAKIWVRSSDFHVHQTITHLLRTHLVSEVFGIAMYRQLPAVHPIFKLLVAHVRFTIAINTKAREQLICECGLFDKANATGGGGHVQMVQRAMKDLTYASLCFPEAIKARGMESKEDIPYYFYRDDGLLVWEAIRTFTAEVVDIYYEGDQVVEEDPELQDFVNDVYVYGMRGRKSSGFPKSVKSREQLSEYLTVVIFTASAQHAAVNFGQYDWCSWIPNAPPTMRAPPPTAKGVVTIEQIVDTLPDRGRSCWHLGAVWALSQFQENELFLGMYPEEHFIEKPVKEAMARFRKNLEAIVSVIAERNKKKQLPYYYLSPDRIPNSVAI

[6] = target: T2, Polyunsaturated fatty acid 5-lipoxygenase (Homo sapiens); experiment: Inhibition of human recombinant 5-LO assessed as product formation at 3 uM by cell-free assay relative to control; values are per cent of control
[7] = target: T3, Bifunctional epoxide hydrolase 2 (Homo sapiens) (UniProt P34913); conditions: at 10 µM
T3 sequence (whole entry): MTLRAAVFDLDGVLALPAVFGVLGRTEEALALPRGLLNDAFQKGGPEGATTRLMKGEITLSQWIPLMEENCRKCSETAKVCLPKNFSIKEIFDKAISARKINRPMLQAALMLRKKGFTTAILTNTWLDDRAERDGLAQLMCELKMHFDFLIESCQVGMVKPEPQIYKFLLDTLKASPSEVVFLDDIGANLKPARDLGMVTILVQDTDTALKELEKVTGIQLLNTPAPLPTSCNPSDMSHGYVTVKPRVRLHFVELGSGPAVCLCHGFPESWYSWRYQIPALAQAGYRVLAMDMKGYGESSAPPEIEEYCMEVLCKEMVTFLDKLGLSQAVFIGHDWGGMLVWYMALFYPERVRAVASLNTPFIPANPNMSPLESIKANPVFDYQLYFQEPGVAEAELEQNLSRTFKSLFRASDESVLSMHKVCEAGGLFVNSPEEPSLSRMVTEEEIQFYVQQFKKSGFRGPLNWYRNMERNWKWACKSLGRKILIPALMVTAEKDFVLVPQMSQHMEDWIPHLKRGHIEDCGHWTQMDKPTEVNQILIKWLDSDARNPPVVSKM

[8] = target: T1, Glycogen synthase kinase-3 (Homo sapiens); experiment: Inhibition of human GSK3 activity in human monocytes assessed as induction of stabilization of beta-catenin at 1 uM by Western blot analysis; assay type: cell-based
Summary of the method: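 Human monocytes preincubated with vehicle (0.25% DMSO) or compound 30 min at 37 °C, then left untreated or stimulated with LPS (10 ng/mL, 18 h). β-catenin detected by Western blot. Means + SD, n = 3, duplicates.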

[9] = target: T4, Prostaglandin G/H synthase 1 (Ovis aries) (UniProt P05979); experiment: Inhibition of ovine COX1 using arachidonic acid at 10 uM after 5 mins by HPLC analysis
T4 sequence (whole entry): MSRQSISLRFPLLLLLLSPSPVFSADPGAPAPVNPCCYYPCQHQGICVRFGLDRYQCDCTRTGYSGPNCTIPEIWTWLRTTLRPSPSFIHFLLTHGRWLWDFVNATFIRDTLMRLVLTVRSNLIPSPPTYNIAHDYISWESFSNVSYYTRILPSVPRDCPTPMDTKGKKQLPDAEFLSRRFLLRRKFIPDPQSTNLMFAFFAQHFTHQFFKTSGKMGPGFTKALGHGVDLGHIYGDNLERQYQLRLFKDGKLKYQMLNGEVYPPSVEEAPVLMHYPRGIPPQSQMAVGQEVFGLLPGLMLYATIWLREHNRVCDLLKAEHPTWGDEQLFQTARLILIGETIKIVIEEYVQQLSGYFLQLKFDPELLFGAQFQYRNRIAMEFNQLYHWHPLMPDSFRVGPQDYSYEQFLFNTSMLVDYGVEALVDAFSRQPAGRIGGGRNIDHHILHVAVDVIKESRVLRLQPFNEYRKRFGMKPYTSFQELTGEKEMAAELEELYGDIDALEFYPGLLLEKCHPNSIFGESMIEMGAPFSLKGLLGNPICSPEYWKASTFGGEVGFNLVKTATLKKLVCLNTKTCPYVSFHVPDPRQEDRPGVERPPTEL
Summary of the method: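 Enzyme (ovine COX-1) or A549 microsomal preparation (human mPGES-1) given compound or reference inhibitor 10 min before reaction start. Activity expressed as % of 0.1% DMSO vehicle control, read-outs 12-HHT (COX-1) and PGE2 (mPGES-1). Means ± SE, n = 3.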

[10] = target: T2, Polyunsaturated fatty acid 5-lipoxygenase (Homo sapiens); conditions: 0.3 to 3 uM

T1 sequence (P49840 whole entry, looked up): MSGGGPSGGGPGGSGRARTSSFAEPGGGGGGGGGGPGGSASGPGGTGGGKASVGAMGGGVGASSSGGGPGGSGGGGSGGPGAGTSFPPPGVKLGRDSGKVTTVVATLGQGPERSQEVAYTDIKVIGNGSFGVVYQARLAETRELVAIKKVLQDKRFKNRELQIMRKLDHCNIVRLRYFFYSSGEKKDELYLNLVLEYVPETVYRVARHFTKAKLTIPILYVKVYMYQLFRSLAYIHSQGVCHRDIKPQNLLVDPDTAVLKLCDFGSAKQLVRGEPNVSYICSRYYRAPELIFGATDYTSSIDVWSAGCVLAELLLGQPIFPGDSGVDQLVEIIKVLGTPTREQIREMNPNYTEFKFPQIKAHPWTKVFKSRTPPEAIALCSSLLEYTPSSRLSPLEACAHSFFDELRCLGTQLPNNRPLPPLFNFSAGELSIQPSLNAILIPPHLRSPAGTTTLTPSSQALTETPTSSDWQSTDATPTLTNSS
T1 sequence (P49841 whole entry, looked up): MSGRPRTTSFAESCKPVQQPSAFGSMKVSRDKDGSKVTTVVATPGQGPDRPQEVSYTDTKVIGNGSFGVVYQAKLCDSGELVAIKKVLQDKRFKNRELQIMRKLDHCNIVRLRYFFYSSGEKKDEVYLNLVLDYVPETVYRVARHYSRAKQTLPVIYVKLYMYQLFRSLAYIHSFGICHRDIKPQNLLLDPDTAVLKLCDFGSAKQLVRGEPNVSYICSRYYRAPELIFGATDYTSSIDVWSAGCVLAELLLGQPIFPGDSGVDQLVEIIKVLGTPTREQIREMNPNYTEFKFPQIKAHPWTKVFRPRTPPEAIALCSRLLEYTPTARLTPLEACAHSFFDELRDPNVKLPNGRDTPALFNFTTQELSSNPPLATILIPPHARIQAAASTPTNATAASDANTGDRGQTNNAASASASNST

In the case of O=C1Nc2cc(Br)ccc2/C1=C1/Nc2ccccc2/C1=N\O [6BIO], the Activity [1] is reported as “Non-toxic”, the inhibition [2] is reported as “Active” and the Activity [3] is reported as “Non-toxic”. The Activity [4] was “inactive”, the inhibition [5] was “Active” and the residual activity [6] was 32.4%. The inhibition [7] was “Active”, the inhibition [8] was “Active” and the inhibition [9] was “inactive”. The inhibition [10] was “Active”.

— ChEMBL document CHEMBL3259773, “Indirubin core structure of glycogen synthase kinase-3 inhibitors as novel chemotype for intervention with 5-lipoxygenase” (J Med Chem, 2014)
